Assay results as given in PMC4075987 (Biochemistry, 2014).
“Also recorded” adds a separate entry of the source. Where two headings read alike, the source gives them in different places. Each block holds one compound with its values, some of them ahead of it. Square brackets hold non-standard residues; d marks the D form. Peptide text beside a SMILES is read from it. Orn(N5-OH,N5-Ac) = CC(=O)N(O)CCC[C@H](N)C(=O)O

Assays:
apo-FbpABp [1] = target: T1, apo-FbpABp (Bordetella pertussis, UniProt Q7VXW9); assay type: binding
T1 sequence (Q7VXW9 31-349): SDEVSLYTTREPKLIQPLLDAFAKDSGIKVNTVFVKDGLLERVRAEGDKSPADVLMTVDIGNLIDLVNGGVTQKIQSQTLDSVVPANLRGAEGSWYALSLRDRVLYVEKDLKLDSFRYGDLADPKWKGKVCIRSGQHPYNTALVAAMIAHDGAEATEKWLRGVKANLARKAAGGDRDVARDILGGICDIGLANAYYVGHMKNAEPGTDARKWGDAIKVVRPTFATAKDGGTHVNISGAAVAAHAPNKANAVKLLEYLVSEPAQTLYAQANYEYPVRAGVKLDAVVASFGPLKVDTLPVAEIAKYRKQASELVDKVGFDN

apo-FbpABp [2] = target: T1, apo-FbpABp; assay: UV-vis spectral difference experiment between apo-DFB and apo-FbpABp; assay type: binding; conditions: results not shown
FbpABp = assay type: binding, Bordetella pertussis; conditions: absence of a suitable synergistic anion
Summary of the method: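 Recombinant B. pertussis FbpA was made periplasmically in B. bronchiseptica ΔfbpA grown in iron-depleted Stainer–Scholte medium at 35 °C, then osmotic-shock extracted and DEAE-purified. Apo-protein took 50 equiv carbonate/oxalate (30 min) then 10 equiv Fe(ClO4)3 (overnight, 4 °C, filtered), or 10 equiv citrate/NTA then 2 equiv 1:1 Fe-anion. Iron was titrated to maximal CT band, dialysed, then competed against EDTA; pH 6.5 MES/NaCl.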

apo-FbpABp [3] = target: T1, apo-FbpABp; conditions: pH 6.5, 50 mM MES, 100 mM NaCl; monitored 3 h
[4] = read-out: Kd (apparent Fe3+-siderophore/apo-FbpABp dissociation constant, eq 3), ferric siderophore complex, one-site model, 50 mM MES, 100 mM NaCl, pH 6.5, room temperature

Compound: O=C1CCC(=O)N(O)CCC(O)CNC(=O)CCC(=O)N(O)CCC(O)CN1 (centres unmarked) [ALC, alcaligin]
Kd (apo-FbpABp [1]; [4]): ~0.1 µM

Kd (apo-FbpABp [1]): ~1 µM
Compound: CC(=O)N(O)CCCCCNC(=O)CCC(=O)N(O)CCCCCNC(=O)CCC(=O)N(O)CCCCCN [DFB, desferrioxamine B]
binding of apo-siderophore by apo-FbpABp (apo-FbpABp [2]): not able to bind an apo-siderophore effectively

Kd (apo-FbpABp [1]): ~1 µM
quenching of apo-protein fluorescence emission band by apo-siderophore (apo-FbpABp [1]; apo-siderophore, final protein:apo-siderophore 1:4 (ALC), 1:2 (ENT)): < 16%
Compound: O=C(N[C@H]1COC(=O)[C@@H](NC(=O)c2cccc(O)c2O)COC(=O)[C@@H](NC(=O)c2cccc(O)c2O)COC1=O)c1cccc(O)c1O [ENT, enterobactin]

Kd (apo-FbpABp [1]; [4]): ~1 µM
Compound: CC(=O)N([O-])CCC[C@@H]1NC(=O)CNC(=O)CNC(=O)CNC(=O)[C@H](CCCN([O-])C(C)=O)NC(=O)[C@H](CCCN([O-])C(C)=O)NC1=O.[Fe+3] [FC, ferrichrome] (cyclo(GGG[Orn(N5-OH,N5-Ac)][Orn(N5-OH,N5-Ac)][Orn(N5-OH,N5-Ac)]))

Fe3+ sequestration by FbpABp (FbpABp): No Fe^3+ sequestration was observed
Compound: [Fe+3] [Fe^3+, Ferric iron]

Compound: ferric-alcaligin [Fe2(ALC)3]
Qmax (maximum % quenching) (apo-FbpABp [1]; ferric siderophore complex, emission 352 nm, excitation 297 nm, pH 6.5): ~80%
blue shift of FbpABp emission band (apo-FbpABp [1]; on addition of ferric siderophore to apo-FbpABp): ~8 nm
Kd (apo-FbpABp [1]; [4]): 0.13 ± 0.04 µM
change of ferric siderophore CT band after addition of apo-FbpABp (apo-FbpABp [3]): shift in λmax from 428 nm (CT band for Fe2ALC3) to 410 nm; also recorded: λmax shifted from 428 to 410 nm
